ChEMBL document CHEMBL1124462, “Synthesis, DNA binding, and biological evaluation of synthetic precursors and novel analogues of netropsin” (J Med Chem, 1989)
Values after ≈ are worked out from the molar mass of the structure shown.

Key:
Vero [1] = experiment: Minimum cytotoxic concentration required to cause a microscopically detectable alteration of normal cell morphology and show antiviral activity in african green monkey (Vero B) cells; format: functional; conditions: Chlorocebus sabaeus
HeLa [2] = experiment: Minimum inhibitory concentration required to reduce Coxsackie virus B4 induced cytopathogenicity by 50% in HeLa cells; format: functional; conditions: Homo sapiens
Outline: (§1)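 Cell cultures (PRK, HeLa or Vero B) are infected at 100 × CCID50. Cytopathogenicity is recorded once it reaches completion in the untreated virus-infected controls. The minimum inhibitory concentration is given in μg/mL.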

HeLa [3] = experiment: Minimum inhibitory concentration required to reduce polio virus -1 induced cytopathogenicity by 50% in HeLa cells; format: functional; conditions: Homo sapiens
HeLa [4] = experiment: Minimum inhibitory concentration required to reduce vesicular stomatitis virus induced cytopathogenicity by 50% in HeLa cells; format: functional; conditions: Homo sapiens
HeLa [5] = experiment: Minimum cytotoxic concentration required to cause a microscopically detectable alteration of normal cell morphology and show antiviral activity in HeLa cells; format: functional; conditions: Homo sapiens
Outline: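 HeLa cell cultures exposed to compound for the same duration as the antiviral assay, then examined microscopically. The minimum cytotoxic concentration is the lowest level causing detectable alteration of normal cell morphology. Values are in μg/mL.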

[6] = Minimum inhibitory concentration required to reduce herpes simplex virus-1 (KOS)induced cytopathogenicity by 50% in primary rabbit kidney cells (PRK); format: functional; conditions: Oryctolagus cuniculus
[7] = Minimum inhibitory concentration required to reduce herpes simplex virus-2 (G)induced cytopathogenicity by 50% in primary rabbit kidney cells (PRK); format: functional; conditions: Oryctolagus cuniculus
[8] = (§2) Minimum inhibitory concentration required to reduce vesicular stomatitis virus induced cytopathogenicity by 50% in primary rabbit kidney cells (PRK); format: functional; conditions: Oryctolagus cuniculus
Oryctolagus cuniculus = species on record: Oryctolagus cuniculus; experiment: Minimum cytotoxic concentration required to cause a microscopically detectable alteration of normal cell morphology and show antiviral activity in primary rabbit kidney (PRK) cells; format: functional
Sindbis virus = experiment: (§3) Minimum inhibitory concentration required to reduce Sindbis virus induced cytopathogenicity by 50% in african green monkey (VeroB) cells; format: functional; outline: as §1
Vero [9] = experiment: Minimum inhibitory concentration required to reduce parainfluenza virus-3 induced cytopathogenicity by 50% in african green monkey (VeroB) cells; format: functional, Human respirovirus 3; conditions: Chlorocebus sabaeus; outline: as §1
[10] = tested on: Mammalian orthoreovirus 1; experiment: Minimum inhibitory concentration required to reduce reovirus-1 induced cytopathogenicity by 50% in african green monkey (VeroB)cells; format: functional; outline: as §1
Semliki Forest virus = experiment: Minimum inhibitory concentration required to reduce semliki forest virus induced cytopathogenicity by 50% in african green monkey (VeroB) cells; format: functional; outline: as §1
Vero [11] = experiment: Minimum inhibitory concentration required to reduce Coxsackie virus B4 induced cytopathogenicity by 50% in african green monkey (VeroB) cells; format: functional, Coxsackievirus B4; conditions: Chlorocebus sabaeus; outline: as §1
Raji [12] = experiment: Dose required to inhibit Human B-Lymphoblast (Raji) cell proliferation by 50%; format: functional; conditions: read-out: CD50 (the source's name)
L1210 = experiment: Dose required to inhibit Murine leukemia (L1210) cell proliferation by 50%; format: functional; conditions: Mus musculus, read-out: CD50 (the source's name)
Nucleic Acid [13] = experiment: Association constant against the polynucleotide poly (dA-dT).; format: nucleic-acid assay
Outline: (§4)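 Competition with ethidium bromide binding at 25 °C in 0.01 M cacodylate buffer, pH 7.0, with 1.26 μM ethidium bromide and 1 μM polynucleotide. Bound ethidium is estimated from its fluorescence increase (V = 34 for poly(dA-dT), 25 for poly(dG-dC)). IC50 for 50% ethidium displacement comes from a fitted competition sigmoid. Kapp is calculated from IC50 assuming a binding size of four base pairs.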

[14] = Minimum inhibitory concentration required to reduce herpes simplex virus-2 (G) induced cytopathogenicity by 50% in primary rabbit kidney cells (PRK); format: functional; conditions: Oryctolagus cuniculus; outline: as §1
[15] = Minimum inhibitory concentration required to reduce herpes simplex virus-1 (KOS) induced cytopathogenicity by 50% in primary rabbit kidney cells (PRK); format: functional; conditions: Oryctolagus cuniculus; outline: as §1
[16] = tested on: Vesicular stomatitis virus; experiment: as §2; format: functional
[17] = Dose required to inhibit Human T-Lymphoblast (Molt/4F) cell proliferation by 50%; format: functional; conditions: read-out: CD50 (the source's name)
Vero [18] = experiment: as §3; format: ADME, cell-based; conditions: Chlorocebus sabaeus, read-out: MIC; outline: as §1
Nucleic Acid [19] = experiment: Association constant against polynucleotide poly (dG-dC); format: nucleic-acid assay; outline: as §4
Human alphaherpesvirus 2 = experiment: Minimum inhibitory concentration required to reduce herpes simplex virus-2(G) induced cytopathogenicity by 50% in primary rabbit kidney cells (PRK); format: functional; outline: as §1
Human alphaherpesvirus 1 = experiment: Minimum inhibitory concentration required to reduce herpes simplex virus-1 (KOS) induced cytopathogenicity by 50% in primary rabbit kidney cells(PRK); format: functional; outline: as §1
Nucleic Acid [20] = experiment: Association constant against the polynucleotide poly(dA-dT); format: nucleic-acid assay; outline: as §4
Nucleic Acid [21] = experiment: Ratio of association constant of poly(dA-dT) and poly(dG-dC); format: nucleic-acid assay
Outline: (§5)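 Kapp for poly(dA-dT) and for poly(dG-dC) is each determined by ethidium bromide competition in 0.01 M cacodylate, pH 7.0, 25 °C, with 1.26 μM ethidium and 1 μM polynucleotide. IC50 comes from a fitted competition sigmoid and is converted to Kapp assuming a four-base-pair binding size. The ratio is taken between the two polynucleotides.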

FM3A = experiment: In vitro inhibition of FM3A (murine mammary carcinoma) cell proliferation.; format: functional; conditions: Mus musculus, read-out: CD50 (the source's name)
[22] = Dose required to inhibit Murine mammary carcinoma (FM3A) cell proliferation by 50%; format: functional; conditions: Mus musculus, read-out: CD50 (the source's name)
Nucleic Acid [23] = experiment: Ratio of association constant of poly (dA-dT) and poly (dG-dC); format: nucleic-acid assay; outline: as §5
Raji [24] = experiment: Inhibition of Human B-Lymphoblast Raji cell proliferation; format: functional; conditions: read-out: CD50 (the source's name)

Row | Compound | MCC (Vero [1]) | MIC (HeLa [2]) | MIC (HeLa [3]) | MCC (HeLa [5]) | MIC [6] | MIC [7] | MCC (Oryctolagus cuniculus) | MIC (Sindbis virus) | MIC (Vero [9]) | MIC [10] | MIC (Semliki Forest virus) | MIC (Vero [11]) | CC50 (Raji [12]) | CC50 (L1210) | MIC [16] | CC50 [17] | K app (Nucleic Acid [19]) | MIC (Human alphaherpesvirus 2) | MIC (Human alphaherpesvirus 1) | K app (Nucleic Acid [20]) | further results
1 | Nc1ncnc2c1ccn2[C@@H]1O[C@H](CO)[C@@H](O)[C@H]1O [TUBERCIDIN] | > 0.4 µg/mL | 0.07 µg/mL (≈ 0.263 µM) | 0.07 µg/mL (≈ 0.263 µM) | > 0.4 µg/mL | > 0.1 µg/mL | > 0.1 µg/mL | >0.4 µg/mL | 0.1 µg/mL (≈ 0.376 µM) | 0.07 µg/mL (≈ 0.263 µM) | 0.07 µg/mL (≈ 0.263 µM) | > 0.4 µg/mL | 0.07 µg/mL (≈ 0.263 µM) |  |  |  |  |  |  |  |  | MIC (HeLa [4]): 0.07 µg/mL (≈ 0.263 µM); MIC [8]: 0.2 µg/mL (≈ 0.751 µM)
2 | Cn1c(C(=O)NCCC#N)ccc1[N+](=O)[O-] | > 400 µg/mL | > 200 µg/mL |  | 400 µg/mL |  |  | 400 µg/mL |  | > 100 µg/mL | > 100 µg/mL | > 100 µg/mL | > 200 µg/mL | > 50 µg/mL | > 50 µg/mL | 300 µg/mL (≈ 1350 µM) | > 50 µg/mL | < 100 M⁻¹ |  |  |  | K app (Nucleic Acid [13]): < 100 M⁻¹; MIC [14]: > 200 µg/mL; MIC [15]: > 200 µg/mL; IC50 (Vero [18]): > 100 µg/mL
3 | Cn1cc(NC(=O)c2cc([N+](=O)[O-])cn2C)cc1C(=O)NCCC(=N)N | 400 µg/mL | > 400 µg/mL |  | > 400 µg/mL |  |  | 400 µg/mL | > 300 µg/mL | > 200 µg/mL | > 100 µg/mL | 300 µg/mL (≈ 830 µM) | > 200 µg/mL | > 100 µg/mL | > 100 µg/mL | > 100 µg/mL | > 100 µg/mL | < 100 M⁻¹ | > 200 µg/mL | > 200 µg/mL | 12000 M⁻¹ | Ratio (Nucleic Acid [21]): > 120
4 | C[C@H](NC(=O)c1cc(NC(=O)c2cc([N+](=O)[O-])cn2C)cn1C)C(=O)N[C@@H](C)C(=O)N[C@@H](C)C(=O)OC(C)(C)C | > 400 µg/mL | > 200 µg/mL | > 400 µg/mL | > 400 µg/mL |  |  | >400 µg/mL | > 200 µg/mL | > 400 µg/mL | > 200 µg/mL | > 200 µg/mL | > 200 µg/mL | > 100 µg/mL | > 100 µg/mL | > 100 µg/mL | > 100 µg/mL | 750 M⁻¹ | > 200 µg/mL | > 100 µg/mL | < 100 M⁻¹ | CC50 (FM3A): > 100 µg/mL; Ratio (Nucleic Acid [21]): < 0.13
5 | Cn1cc(NC(=O)c2cc(NC(=O)CNC(=N)N)cn2C)cc1C(=O)NCCCNCCCCN | ≥ 200 µg/mL | > 200 µg/mL |  | > 200 µg/mL | > 200 µg/mL | > 200 µg/mL | >=400 ug ml-1 | > 200 µg/mL | > 200 µg/mL | > 100 µg/mL | > 200 µg/mL | > 200 µg/mL | > 200 µg/mL | > 200 µg/mL |  | > 200 µg/mL | 7.6e+06 M⁻¹ |  |  |  | CC50 [22]: > 200 µg/mL; K app (Nucleic Acid [13]): 2e+07 M⁻¹; Ratio (Nucleic Acid [23]): 2.63
6 | Cn1cc([N+](=O)[O-])cc1C(=O)NCCCNCCCCN | > 400 µg/mL | > 400 µg/mL |  | > 400 µg/mL |  |  | >400 µg/mL | > 400 µg/mL | > 200 µg/mL | > 100 µg/mL | > 400 µg/mL | > 200 µg/mL | > 200 µg/mL | > 200 µg/mL | > 400 µg/mL | > 200 µg/mL | 420000 M⁻¹ | > 200 µg/mL | > 200 µg/mL | 1e+06 M⁻¹ | CC50 (FM3A): > 200 µg/mL; Ratio (Nucleic Acid [21]): 2.38
7 | NC(=O)c1ncn([C@@H]2O[C@H](CO)[C@@H](O)[C@H]2O)n1 [RIBAVIRIN] | > 400 µg/mL | 70 µg/mL (≈ 287 µM) | 70 µg/mL (≈ 287 µM) | > 200 µg/mL | > 400 µg/mL | > 400 µg/mL | >400 µg/mL | 70 µg/mL (≈ 287 µM) | 20 µg/mL (≈ 81.9 µM) | 20 µg/mL (≈ 81.9 µM) | 150 µg/mL (≈ 614 µM) | 70 µg/mL (≈ 287 µM) |  |  |  |  |  |  |  |  | MIC (HeLa [4]): 20 µg/mL (≈ 81.9 µM); MIC [8]: > 400 µg/mL
8 | Cn1cc(NC(=O)c2cc([N+](=O)[O-])cn2C)cc1C(=O)NCCC#N | > 40 µg/mL | > 10 µg/mL |  | > 40 µg/mL |  |  | >40 µg/mL | > 10 µg/mL | > 10 µg/mL | > 10 µg/mL | > 10 µg/mL | > 10 µg/mL |  | > 100 µg/mL | > 10 µg/mL | > 100 µg/mL | < 100 M⁻¹ | > 10 µg/mL | > 10 µg/mL | < 100 M⁻¹ | CC50 (Raji [24]): > 100 µg/mL
9 | Cn1cc(NC(=O)c2cc(NC(=O)CNC(=N)N)cn2C)cc1C(=O)NCCC(=N)N [NETROPSIN] | > 400 µg/mL | > 100 µg/mL | > 100 µg/mL | > 100 µg/mL | > 400 µg/mL | > 400 µg/mL | >400 µg/mL | > 400 µg/mL | > 400 µg/mL | > 400 µg/mL | > 400 µg/mL | > 400 µg/mL | 139 µg/mL (≈ 323 µM) | 295 µg/mL (≈ 685 µM) |  | > 100 µg/mL | 31000 M⁻¹ |  |  |  | CC50 [22]: 321 µg/mL (≈ 746 µM); MIC (HeLa [4]): > 100 µg/mL; K app (Nucleic Acid [13]): 7.3e+08 M⁻¹; Ratio (Nucleic Acid [23]): 23500; MIC [8]: > 400 µg/mL
